Screening data: PubChem BioAssay, several laboratories
CRFR2-BP antag: CRF-BP/CRF-R2 complex antagonism; HEK293 CRF-R2/CRF-BP, CRF-induced calcium fluorescence; inhibition, % at 11.8 µM; actives 0.59% (n = 350,000);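 active = inhibition of the ligand-induced calcium signal above about 50% at the single tested concentration, limit read from the data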
Tn7 DDE FP: disrupts Tn7 cyclic peptide binding to fibrin D-Dimer-E complex; P02675; inhibition, % at 8.3 µM; FP displacement of FITC-Tn7 peptide from fibrin DD(E); 0% = median of compound wells per plate; AID 720508; actives 0.13% (n = 370,000);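 active = inhibition above the mean of compounds falling within the control limits plus 3 SD of them, cut at about 14% in these data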;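 also: 0% = plate median of compound wells and 100% = 10 µM Aha-Tn7 peptide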
Target sequence (P02675 whole entry, looked up): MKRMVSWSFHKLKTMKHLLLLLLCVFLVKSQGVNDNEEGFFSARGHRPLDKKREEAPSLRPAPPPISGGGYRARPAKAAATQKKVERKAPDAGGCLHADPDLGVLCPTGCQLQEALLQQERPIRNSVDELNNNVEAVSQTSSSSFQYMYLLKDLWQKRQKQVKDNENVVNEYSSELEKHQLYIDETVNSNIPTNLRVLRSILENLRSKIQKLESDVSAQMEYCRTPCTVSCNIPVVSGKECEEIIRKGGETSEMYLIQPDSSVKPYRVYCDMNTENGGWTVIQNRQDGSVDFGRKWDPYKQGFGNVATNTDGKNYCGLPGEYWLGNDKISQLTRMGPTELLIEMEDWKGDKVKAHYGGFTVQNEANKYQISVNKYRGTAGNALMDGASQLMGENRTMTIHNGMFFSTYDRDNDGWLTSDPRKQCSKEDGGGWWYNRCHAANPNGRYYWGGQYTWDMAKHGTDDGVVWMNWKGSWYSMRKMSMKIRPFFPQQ
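Test system – human fibrin DD(E) · Times – 10 min preincubation, 3 h with tracer, room temperature · Detection – fluorescence polarization of the labelled Tn7 tracer · Measure – percent inhibition normalized to high-control wells · Benchmarks – high control wells with 10 µM unlabelled Aha-Tn7 peptide (full inhibition) · Repeats – singlicate testing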
CRFBP-R2 agonist: agonists of human CRF-binding protein/CRF-R2 receptor complex | HEK293 CRF-R2/CRF-BP, calcium dye fluorescence (FLIPR); percent of saturating CRF peptide response | activation, % at 13.2 µM | actives 0.46% (n = 350,000);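 active = activation of at least 50%, plus an integration ratio under a set limit after plate pattern correction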;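 also: plate controls were neutral control wells without compound for no effect and CRF at EC100 for full effect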
Tn6 DDE FP: inhibitors of Tn6 peptide binding to human fibrin DD(E) | P02675 | actives 0.21% (n = 370,000) | inhibition, % at 8.3 µM | Fibrin DD(E) TRITC-Tn6 fluorescence polarization displacement | AID 720509;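 active = inhibition above a per-campaign cutoff: mean of compounds within control limits plus 3 SD, cut at about 15% in these data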;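 also: 0% = median of all compound wells on the plate and 100% = blocking peptide control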
* = called active by the depositor; nt = not tested or not shown; ! = a repeat was not active. Rows were chosen to be rich in hits. Some 1.3% of all compounds tested hit in one or more screens of this group.

SMILES | CRFR2-BP antag | Tn7 DDE FP | CRFBP-R2 agonist | Tn6 DDE FP
Cc1nnc(NC(=O)CSc2nnc(Cc3ccccc3)n2-c2ccccc2)s1 | 81* | 1 | -3 | -8
Cc1ccc(-c2cccc3[nH]cc(C)c23)s1 | nt | -4 | nt | -4
COc1ccc(CCN(Cc2cccs2)S(=O)(=O)c2ccc(F)cc2)cc1OC | nt | 0 | nt | 3
O=C(COCc1ccccc1)NC1CCCCN(Cc2cccc(Cl)c2)C1=O (stereo not given) | nt | 2 | nt | 2
COCCCNC(=O)CC1C[C@H](C(=O)N(C(C)C)C(C)C)[C@@]2(C)c3[nH]c4ccc(OC)cc4c3CCN2C1=O (stereo not given in full) | -2 | 5 | -1 | 6
c1ccc(-c2cc3nccc(-c4ccccn4)n3n2)cc1 | 60* | 1 | -2 | 9
O=c1cc(-c2ccccc2)ss1 | 90* | 4 | -2 | -6
COc1ccc(OC)c(/C=c2\sc3nc(-c4cccs4)nn3c2=O)c1 | -217 | -3 | 175* | -5
COc1ccccc1C(O)(c1ccccc1)c1ccccc1OC | 19 | 1 | -2 | -5
Cc1ccc(Cl)cc1N1CCN(C(=O)Cc2c(C(=O)O)[nH]c3ccccc23)CC1 | 58* | 4 | -2 | -6
COCCCN1C(=O)[C@H](CC(=O)N2CCOCC2)[C@]2(C(=O)OC)CCCCC=C12 | nt | 8 | nt | 3
O/C=c1\ccc2cccc3nc(C(F)(F)F)nc1c23 | -38 | -5 | 97* | -5
O=c1[nH]c(=S)[nH]c2nc(-c3ccccc3)cnc12 | -3 | -2 | -1 | 1
CCN1CCc2c(sc(NC(=O)c3ccc(S(=O)(=O)N(CC)c4ccccc4)cc3)c2C(N)=O)C1 | -150 | 0 | 201* | -2
CC(C)NC(=O)N(C)C[C@H]1OCc2cnnn2CCCC(=O)N([C@H](C)CO)C[C@H]1C | -15 | -2 | 53* | 3
O=C(O)C(c1ccccc1)C1(O)CCCC1 (stereo not given) | 97* | -4 | 1 | 4
O=C1COc2ccc(S(=O)(=O)CCC(=O)N3CCN(c4cccc(C(F)(F)F)c4)CC3)cc2N1 | -24 | 2 | 0 | 9
N#C/C(=N\Nc1ccc(Cl)cc1)C(=O)c1ccccc1 | 83* | -3 | 44 | 1
CCCS(=O)(=O)c1nc(S(=O)(=O)c2ccc(C)cc2)c(N2CCCC2)s1 | -82 | -1 | 89* | 6
COc1ccccc1N=Cc1c(C)[nH]n(-c2ccc(C)cc2C)c1=O | 5 | -5 | 1 | -1
CCCCCCCCCCCCCCCC[n+]1cccc(C(=O)N(CC)CC)c1 | 12 | -6 | 104*! | -4
Cc1cccc(-c2cccc3c4c([nH]c23)[C@@H]2C[C@H](N(C)C(=O)c3ccccc3C)[C@H]([C@H](C)O)CN2CC4)c1 | nt | -10 | nt | -5
Cc1cccc(OCCCC(=O)NC(C)c2ccccc2)c1 (stereo not given) | 8 | -2 | -2 | -2
OCCN(CCO)c1nc(N2CCCCC2)c2nc(N(CCO)CCO)nc(N3CCCCC3)c2n1 | -138 | 26* | 179* | 1
CCOC(=O)Nc1ccc(NCc2ccc(F)cc2)nc1N | -40 | 23* | 36 | 13
SMILES | CRFR2-BP antag | Tn7 DDE FP | CRFBP-R2 agonist | Tn6 DDE FP
CC(COc1ccc([N+](=O)[O-])cc1Cl)CN1CCC(C(O)(c2ccccc2)c2ccccc2)CC1 (stereo not given) | nt | -4 | nt | -2
O=C(OCCN1C(=O)c2ccccc2C1=O)c1cccc(OC(F)F)c1 | 100* | 1 | -3 | -9
COc1ccc(C(=O)Nc2cc(C(C)=O)c(/C=C/N(C)C)oc2=O)cc1 | -178 | 1 | 155* | 1
Cc1cc(/C=C2\SC(=S)N(Cc3ccco3)C2=O)c(C)n1-c1cccnc1 | -36 | -1 | 55* | -3
C=CCN1C(c2ccccc2)=CS/C1=C(/C#N)c1nnc(N2CCOCC2)n1-c1ccccc1 | -23 | 7 | 26 | 7
CC1CCCCC1NC(=O)CCCCCn1c(=S)[nH]c2ccsc2c1=O (stereo not given) | 93* | -4 | -1 | -10
CCOCCCNC(=O)C(c1ccc(Cl)cc1)N(Cc1ccc2c(c1)OCO2)C(=O)CNC(C)=O (stereo not given) | 1 | 0 | 5 | 1
O=C(CSc1nnc(-c2ccccn2)n1-c1ccccc1)c1ccc(Cl)c(Cl)c1 | nt | -6 | nt | 10
CC(=O)c1cc(NC(=O)c2ccc(C)cc2)c(=O)oc1/C=C/N(C)C | -83 | -2 | 123* | 1
CC1CCN(S(=O)(=O)c2ccc(NC(=O)Cn3nnc(-c4ccccc4)n3)cc2)CC1 | 5 | -4 | 8 | 19*
COc1ccc(-c2noc(C3CCCN(C(=O)Nc4ccc(Cl)cc4)C3)n2)cc1 (stereo not given) | nt | 0 | nt | 2
COc1cc(NC(=O)C2CCCN(S(=O)(=O)c3ccccc3[N+](=O)[O-])C2)cc(OC)c1 (stereo not given) | nt | -4 | nt | -6
CCN1CCCCC(NC(=O)c2ccccc2C)C1=O (stereo not given) | nt | 2 | nt | 7
COc1ccc2c(c1)CN1CN(C3CCCC3)S(=O)(=O)CC21 (stereo not given) | nt | 7 | nt | -5
Cc1ccc(S(=O)(=O)Nc2nc3ccccc3nc2NCc2ccc3c(c2)OCO3)cc1C | 12 | 4 | -3 | 4
COC(=O)C1CN(Cc2ccccc2)CCS(=O)(=O)N1Cc1ccc(C(F)(F)F)cc1 (stereo not given) | nt | -3 | nt | 6
COC(=O)c1cc(C#N)c(NCc2ccccc2)nc1C | 54* | -5 | 6 | -2
CCOC(=O)c1c(C)n(OCc2ccccc2)c2ccc3nonc3c12 | 53* | 0 | -1 | 4
Cc1c(O)c2c3c(cccc3c1O)C(=O)N(c1ccccc1)C2=O | -151 | 0 | 168* | 4
C=C1C(=O)[C@]23C[C@H]1CCC2[C@@]1(C)C(C[C@@H]3O)[C@](C)(C(=O)OC)CC[C@@H]1O (stereo not given in full) | nt | 5 | nt | -8
Cc1ccc(C(=O)NNC(=S)NC(=O)COc2ccccc2)cc1 | -63 | 8 | 142* | 5
COC(=O)c1sc(-c2ccc(C(C)(C)C)cc2)cc1NC(=O)COCC(=O)O | 60* | -12 | 1 | -9
CN(C)NC(=S)Nc1ccc2nc(-c3ccccn3)c(-c3ccccn3)nc2c1 | -17 | -5 | 59* | -3
O=C(O)CCN1C(=O)/C(=C/c2cccc(OCc3ccc(F)cc3)c2)SC1=S | nt | -6 | nt | 1
Cc1nn(-c2ccccc2)c(Cl)c1/C=N/Nc1ccc(S(=O)(=O)Nc2ccccc2C(=O)O)cc1[N+](=O)[O-] | 74* | 1 | -1 | -10
SMILES | CRFR2-BP antag | Tn7 DDE FP | CRFBP-R2 agonist | Tn6 DDE FP
COc1ccc(OC)c2cc3ccccc3cc12 | -11 | 18* | 15 | -2
CCCCc1c(C)c(C#N)c2[nH]c3ccccc3n2c1=O | 2 | -2 | 10 | -4
COC(=O)[C@]12C[C@H](CC(=O)NCCC(C)C)C(=O)N(Cc3ccco3)C1=C[C@H](COCc1ccccc1)O[C@@H]2C | nt | 1 | nt | 2
COc1ccc(S[C@]2(C(=O)N(C)C)CC(=O)N(C(=O)CCc3ccccc3)[C@@H]2c2ccc(OC)cc2)cc1 | nt | -6 | nt | -6
COc1cc(C[C@H](C)[C@H](C)Cc2ccc3c(c2)OCO3)ccc1O | 59* | nt | 0 | nt
O=S1(=O)c2c(NCc3ccco3)cccc2Oc2ccccc2CN1Cc1cn(Cc2ccc(Cl)cc2)nn1 | nt | 7 | nt | 5
COc1ccc(CN(CCN2CCOCC2)C(=O)c2cc(Cl)ccc2F)cc1OC | nt | 0 | nt | 0
COc1cccc(-c2cc(C(=O)O)c3cc4ccccc4cc3n2)c1OC | -7 | -1 | 1 | 3
Cc1cc(OC[C@@H](O)CN2CCC(C(O)(c3ccccc3)c3ccccc3)CC2)ccc1Br | nt | -7 | nt | -6
